Assay results reported in ChEMBL document CHEMBL1147147 (J Med Chem, 2007).

Legend:
Clostridium botulinum [1] = experiment: Inhibition of botulinum neurotoxin serotype A light chain metalloprotease at 50 uM
Summary of the method: (§1)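 Percent inhibition of BoNT/A light chain metalloprotease activity was measured at a single inhibitor concentration, by a method described in earlier work, in duplicate.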

[2] = Inhibition of botulinum neurotoxin serotype A light chain metalloprotease; set-up: species or system Clostridium botulinum
Summary of the method: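 Metalloprotease activity of the BoNT/A light chain was measured by a method described in earlier work. IC50 was derived from concentration-versus-inhibition plots using seven or nine concentrations per inhibitor, averaged from duplicate determinations.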

Clostridium botulinum [3] = experiment: Inhibition of botulinum neurotoxin serotype A light chain metalloprotease at 20 uM; summary of the method: as §1

Q: Which inhibition (Clostridium botulinum [1]) does the source give for `COC(=O)CCC(C)[C@H]1CC[C@H]2[C@@H]3[C@H](OC(C)=O)C[C@@H]4C[C@H](OC(C)=O)CC[C@]4(C)[C@H]3C[C@H](OC(C)=O)[C@]12C` (stereo partly specified) here?
A: 0%

Q: Which IC50 [2] does the source give for `COC(=O)CCC(C)[C@H]1CC[C@H]2[C@@H]3[C@H](OC(C)=O)C[C@@H]4C[C@@H](NCCNc5ccnc6cc(Cl)ccc56)CC[C@]4(C)[C@H]3C[C@H](OC(C)=O)[C@]12C` (stereo partly specified) here?
A: 17 µM

Q: And the inhibition (Clostridium botulinum [1])?
A: 80%

Q: For `Nc1ccnc2cc(Cl)ccc12`, which inhibition (Clostridium botulinum [1]) is on record?
A: 12%

Q: For `Clc1ccc2c(NCCCN(CCCNc3ccnc4cc(Cl)ccc34)CCCNc3ccnc4cc(Cl)ccc34)ccnc2c1`, which IC50 [2] is on record?
A: 3.2 µM

Q: What about the inhibition (Clostridium botulinum [3]) of the same compound?
A: 67%

Q: For `COC(=O)CCC(C)[C@H]1CC[C@H]2[C@@H]3[C@H](OC(C)=O)C[C@@H]4C[C@H](NCCNc5ccnc6cc(Cl)ccc56)CC[C@]4(C)[C@H]3C[C@H](OC(C)=O)[C@]12C` (stereo partly specified), which IC50 [2] is on record?
A: 7 µM

Q: And the inhibition (Clostridium botulinum [1])?
A: 90%

Q: For `COC(=O)CCC(C)[C@H]1CC[C@H]2[C@@H]3[C@H](OC(C)=O)C[C@@H]4C[C@H](OCCNc5ccnc6cc(Cl)ccc56)CC[C@]4(C)[C@H]3CC(OC(C)=O)[C@]12C` (stereo partly specified), which inhibition (Clostridium botulinum [1]) is on record?
A: 9%

Q: With `COC(=O)CCC(C)[C@H]1CC[C@H]2[C@@H]3[C@H](OC(C)=O)C[C@@H]4C[C@H](OCCNCCNc5ccnc6cc(Cl)ccc56)CC[C@]4(C)[C@H]3CC(OC(C)=O)[C@]12C` (stereo partly specified) as the compound, how does the inhibition (Clostridium botulinum [1]) read?
A: 62%

Q: For `COC(=O)CCC(C)[C@H]1CC[C@H]2[C@@H]3[C@H](OC(C)=O)C[C@@H]4C[C@H](N)CC[C@]4(C)[C@H]3C[C@H](OC(C)=O)[C@]12C` (stereo partly specified), which inhibition (Clostridium botulinum [1]) is on record?
A: 13%
